According to publication PMC12304097 (Scientific Reports, 2025):
Values belong to the compound of their own block, whether it stands above or below them.

Key:
[1] = biological target: T1, NEP2 (recombinant soluble extracellular domain) (Homo sapiens, UniProt Q495T6); assay: Inhibition of NEP2-mediated NP cleavage; format: biochemical; details: inhibitor 50 µM, NEP2 113 nM
T1 sequence (Q495T6 74-779): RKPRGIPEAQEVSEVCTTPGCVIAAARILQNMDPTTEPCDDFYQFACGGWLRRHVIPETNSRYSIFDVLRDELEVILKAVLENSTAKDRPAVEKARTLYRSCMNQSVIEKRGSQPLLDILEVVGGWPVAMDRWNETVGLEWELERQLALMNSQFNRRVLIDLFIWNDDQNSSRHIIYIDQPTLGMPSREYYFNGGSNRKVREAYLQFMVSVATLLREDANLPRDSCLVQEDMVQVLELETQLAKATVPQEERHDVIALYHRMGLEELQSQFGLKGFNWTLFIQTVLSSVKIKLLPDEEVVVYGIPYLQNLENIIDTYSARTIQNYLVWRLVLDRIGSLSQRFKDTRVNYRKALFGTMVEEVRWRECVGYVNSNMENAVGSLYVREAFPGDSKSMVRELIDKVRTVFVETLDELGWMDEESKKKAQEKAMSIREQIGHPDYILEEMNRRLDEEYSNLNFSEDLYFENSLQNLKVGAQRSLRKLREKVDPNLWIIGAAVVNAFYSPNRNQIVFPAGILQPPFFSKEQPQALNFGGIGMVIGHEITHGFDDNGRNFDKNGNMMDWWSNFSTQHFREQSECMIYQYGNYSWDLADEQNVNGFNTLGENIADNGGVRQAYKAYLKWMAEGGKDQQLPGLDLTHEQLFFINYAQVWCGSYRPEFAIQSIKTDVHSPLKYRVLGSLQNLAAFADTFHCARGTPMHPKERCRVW

[2] = biological target: T2, NEP (recombinant soluble extracellular domain) (Homo sapiens, UniProt P08473); assay: Inhibition of NEP-mediated NP cleavage; format: biochemical; details: inhibitor 50 µM, NEP 9.4 nM
NEP = details: cited from earlier work
NEP2 = details: cited from earlier work
cGMP = details: canine model of renin-angiotensin-aldosterone system; cited from earlier work
[3] = biological target: T1, NEP2 (recombinant soluble extracellular domain); assay: In vitro NP cleavage by NEP2, read by intact-ring s-IA; format: in vitro ADME; details: sentence says the same is true for NEP2
How it was run: (§1)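 Ni-NTA-purified His-tagged soluble human ectodomains were used: NEP (aa 56–750, Expi293F) at 9.4 nM and NEP2 (aa 74–779, ExpiCHO-S) at 113 nM. Doses were activity-matched on a fluorogenic substrate. […] Reactions were stopped with EDTA buffer and read by Eu-chelate intact-ring ANP or BNP sandwich immunoassay, relative to enzyme-free sample.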

[4] = biological target: T2, NEP (recombinant soluble extracellular domain); assay: In vitro NP cleavage by NEP, read by intact-ring s-IA; format: in vitro ADME
How it was run: as §1

[5] = peptide 1.45 µM, intact-ring s-IA, P < 0.005

T2 sequence (P08473 56-750): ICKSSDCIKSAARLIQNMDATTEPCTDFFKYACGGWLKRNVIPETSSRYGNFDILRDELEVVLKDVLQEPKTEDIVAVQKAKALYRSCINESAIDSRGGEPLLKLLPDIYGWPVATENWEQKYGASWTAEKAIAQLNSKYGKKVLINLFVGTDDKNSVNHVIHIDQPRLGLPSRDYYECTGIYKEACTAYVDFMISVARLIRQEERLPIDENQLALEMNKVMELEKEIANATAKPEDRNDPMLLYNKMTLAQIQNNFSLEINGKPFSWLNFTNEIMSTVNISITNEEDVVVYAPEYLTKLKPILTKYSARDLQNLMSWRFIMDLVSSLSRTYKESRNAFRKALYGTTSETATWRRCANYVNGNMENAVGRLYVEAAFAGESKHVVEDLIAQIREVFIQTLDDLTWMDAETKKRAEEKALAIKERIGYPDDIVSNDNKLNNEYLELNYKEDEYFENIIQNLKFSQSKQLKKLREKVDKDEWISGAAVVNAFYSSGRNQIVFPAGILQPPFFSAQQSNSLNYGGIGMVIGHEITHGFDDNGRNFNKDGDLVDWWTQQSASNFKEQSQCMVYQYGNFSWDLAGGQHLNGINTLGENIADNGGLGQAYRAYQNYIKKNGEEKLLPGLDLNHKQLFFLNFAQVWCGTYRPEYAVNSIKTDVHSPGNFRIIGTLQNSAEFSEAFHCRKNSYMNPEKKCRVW

Effect of inhibitor on neo5-epitope formation during BNP proteolysis by NEP2 ([1]; BNP 1.45 µM, neo5 s-IA): inhibited
Effect of inhibitor on ANP and BNP proteolysis by NEP2 [1, 5]: inhibited
Effect of inhibitor on neo5-epitope formation during BNP proteolysis by NEP ([2]; BNP 1.45 µM, neo5 s-IA): inhibited
Effect of inhibitor on ANP and BNP proteolysis by NEP [2, 5]: inhibited
Compound: CC(C)C[C@H](NP(=O)(O)O[C@@H]1O[C@@H](C)[C@H](O)[C@@H](O)[C@H]1O)C(=O)N[C@@H](Cc1c[nH]c2ccccc12)C(=O)O [phosphoramidon]
Inhibition of NEP (NEP): sensitive
Inhibition of NEP2 (NEP2): sensitive

Compound: C[C@H](C[C@@H](Cc1ccc(-c2ccccc2)cc1)NC(=O)CCC(=O)O)C(=O)O [sacubitrilat]
Circulating cGMP levels (cGMP): increased

Compound: O=C(O)CNC(=O)C(CS)Cc1ccccc1 (centres unmarked) [thiorphan]
Affinity towards NEP2, fold lower than towards NEP (NEP2): 30 times
Inhibition of NEP2 (NEP2): less potently

Compound: ANP: Synthetic ANP, 28 aa, aar 124–151 of UniProt P01160, Bachem
Susceptibility to proteolysis by NEP2 relative to BNP [3]: more susceptible to proteolysis
Susceptibility to proteolysis by NEP relative to BNP [4]: more susceptible to proteolysis
